# Marks after values point to notes of the source that are not given here.
# Tests used:
# [1] = LSZ102 clinical pharmacokinetics; format: in vivo, human
# [2] = test system: ER-positive breast cancer; assay: Investigator-assessed clinical response; format: in vivo, human
# How it was run: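 Local investigator assessed response per RECIST v1.1 in all participants receiving ≥1 dose. ORR = confirmed CR+PR. CBR = CR+PR plus SD or non-CR/non-PD maintained ≥24 weeks. PFS was estimated by Kaplan–Meier. Data were grouped by total daily dose, pooling fed, fasted and food-independent dosing.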
# ER protein = assay: Paired biopsy ER protein by IHC; format: in vivo, human; conditions: cycle 1 day 15, single agent
# [3] = test system: adults with ER-positive breast cancer; assay: Adverse events, serious AEs, deaths, discontinuations; format: in vivo, human
# How it was run: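 Open-label phase I/Ib escalation in adults with ER-positive advanced breast cancer. Oral test compound was given once or twice daily, alone or with one of two partner agents, in continuous 28-day cycles. AEs were defined and graded per CTCAE v4.03. The safety set was treated participants with ≥1 valid postbaseline safety assessment. Fed/fasted data were pooled.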
# [4] = cited from earlier work
# [5] = test system: adults with ER-positive breast cancer; assay: Dose-limiting toxicities in the first 28-day treatment cycle; format: in vivo, human
smiles,measurement,setting,value
CC(F)(F)c1cc(F)ccc1-c1sc2cc(O)ccc2c1Oc1ccc(/C=C/C(=O)O)cc1 [LSZ102],Time to Cmax,[1]; discussion summary,approximately 2 hours
same,Median time to maximum concentration (Cmax),[1]; fasted conditions,2 to 3 h
same,"Discontinuations from study treatment: Progressive disease, n (%)","[2]; human, in vivo",71 (91.0) n (%)
same,Clinical benefit rate (CBR),[2]; whole arm,7.8%
same,Objective response rate (ORR),[2]; whole arm,1.3%
same,Biopsy ER H-score change from screening,ER protein,trend toward dose-dependent ER degradation
same,"Discontinuations from study treatment: Adverse event, n (%)",[3]; in vivo,2 (2.6) n (%)
same,"Discontinuations from study treatment: Death, n (%)",[3]; in vivo,0 n (%)
same,"Deaths on treatment or within 30 days from the last dose, number",[3]; whole arm,5
same,"Participants with treatment-related serious AEs, number",[3]; whole arm,1
same,Increase in LSZ102 exposure with a high-fat high-calorie meal,[4],~2 fold
same,"DLT: ALT increased, participants",[5]; 450 mg QD,1^b
same,"DLT: AST increased, participants",[5]; 450 mg QD,1^b
same,"DLT: Vomiting, participants",[5]; 600 mg QD,1
same,"DLT: Diarrhea, participants",[5]; 900 mg QD,2
same,"DLTs, participants","[5]; first 28-day cycle, whole arm",5%
same,Recommended dose for expansion: LSZ102 dose,[5]; in vivo,450 mg once daily
same,"Participants with ≥ 1 DLT, n (%)","[5]; total daily dose 200 mg, QD (n = 4)",0 n (%)
same,"Participants with ≥ 1 DLT, n (%)","[5]; total daily dose 400 mg, BID (n = 3)",0 n (%)
same,"Participants with ≥ 1 DLT, n (%)","[5]; total daily dose 400 mg, QD (n = 6)",0 n (%)
same,"Participants with ≥ 1 DLT, n (%)","[5]; total daily dose 450 mg, BID (n = 5)",0 n (%)
same,"Participants with ≥ 1 DLT, n (%)","[5]; total daily dose 600 mg (n = 28), QD (n = 23)",1 (3.6) n (%)
same,"Participants with ≥ 1 DLT, n (%)","[5]; total daily dose 600 mg, BID (n = 5)",0 n (%)
same,"Participants with ≥ 1 DLT, n (%)","[5]; total daily dose 900 mg, QD (n = 6)",2 (33.3) n (%)

# — article PMC9401512 (Clinical Cancer Research, 2021)
